The target of test [1] is Proto-oncogene tyrosine-protein kinase Src (Homo sapiens) (UniProt P12931). Briefly: Inhibition of Src at 1 uM relative to control.
Test [2] addresses Mitogen-activated protein kinase 11 (Homo sapiens) (UniProt Q15759). Briefly: Inhibition of p38beta at 1 uM relative to control.
Test [3] deals with Serine/threonine-protein kinase PAK 6 (Homo sapiens) (UniProt Q9NQU5). Briefly: Inhibition of PAK6 at 1 uM relative to control.
In test [4] the target is Calcium/calmodulin-dependent protein kinase kinase 2 (Homo sapiens) (UniProt Q96RR4). Briefly: Inhibition of CAMKKb at 1 uM relative to control.
Chain of Calcium/calmodulin-dependent protein kinase kinase 2 (Homo sapiens) (Q96RR4 2-588 limits assumed): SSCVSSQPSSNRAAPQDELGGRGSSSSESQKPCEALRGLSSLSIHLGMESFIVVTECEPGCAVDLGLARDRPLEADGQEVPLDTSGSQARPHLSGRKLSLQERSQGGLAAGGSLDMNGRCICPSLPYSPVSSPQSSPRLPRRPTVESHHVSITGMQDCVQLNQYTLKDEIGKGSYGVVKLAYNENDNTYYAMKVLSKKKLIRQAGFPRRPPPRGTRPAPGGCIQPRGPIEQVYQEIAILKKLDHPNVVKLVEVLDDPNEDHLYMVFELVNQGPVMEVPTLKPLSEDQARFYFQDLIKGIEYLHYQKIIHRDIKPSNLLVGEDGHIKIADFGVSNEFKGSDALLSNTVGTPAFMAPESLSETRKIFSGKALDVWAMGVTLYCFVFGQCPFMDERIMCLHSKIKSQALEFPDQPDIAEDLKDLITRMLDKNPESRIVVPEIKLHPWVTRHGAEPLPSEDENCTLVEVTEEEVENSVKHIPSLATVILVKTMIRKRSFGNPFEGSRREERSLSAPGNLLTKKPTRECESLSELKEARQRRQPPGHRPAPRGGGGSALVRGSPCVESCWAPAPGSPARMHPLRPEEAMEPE
Test [5] has as its target T1, Protein kinase C zeta type (Homo sapiens) (UniProt Q05513).
T1 sequence (whole entry): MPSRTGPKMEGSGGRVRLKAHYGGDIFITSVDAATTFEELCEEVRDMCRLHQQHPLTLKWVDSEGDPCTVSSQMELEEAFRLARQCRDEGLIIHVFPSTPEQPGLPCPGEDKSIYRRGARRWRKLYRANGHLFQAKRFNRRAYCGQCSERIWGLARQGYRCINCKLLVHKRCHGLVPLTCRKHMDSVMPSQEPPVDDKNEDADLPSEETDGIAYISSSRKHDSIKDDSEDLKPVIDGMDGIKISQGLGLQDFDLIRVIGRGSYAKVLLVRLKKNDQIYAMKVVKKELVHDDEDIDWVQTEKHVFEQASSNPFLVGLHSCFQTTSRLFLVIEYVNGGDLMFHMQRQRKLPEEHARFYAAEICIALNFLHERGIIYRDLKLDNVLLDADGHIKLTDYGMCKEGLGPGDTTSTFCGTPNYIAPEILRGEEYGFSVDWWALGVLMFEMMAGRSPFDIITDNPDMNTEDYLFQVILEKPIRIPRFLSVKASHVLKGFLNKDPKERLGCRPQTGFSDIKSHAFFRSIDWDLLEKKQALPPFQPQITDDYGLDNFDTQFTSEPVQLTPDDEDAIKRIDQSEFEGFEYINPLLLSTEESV
In words: Inhibition of PKCzeta at 1 uM relative to control.

The target in test [6] is Serine/threonine-protein kinase B-raf (Homo sapiens, UniProt P15056, V600E). In words: Inhibition of BRAF V600E mutant. A digest of the protocol: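 Purified, isolated V600E BRAF enzyme assayed in vitro; potency reported as IC50.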
Chain of Serine/threonine-protein kinase B-raf (P15056 2-766 V600E limits assumed): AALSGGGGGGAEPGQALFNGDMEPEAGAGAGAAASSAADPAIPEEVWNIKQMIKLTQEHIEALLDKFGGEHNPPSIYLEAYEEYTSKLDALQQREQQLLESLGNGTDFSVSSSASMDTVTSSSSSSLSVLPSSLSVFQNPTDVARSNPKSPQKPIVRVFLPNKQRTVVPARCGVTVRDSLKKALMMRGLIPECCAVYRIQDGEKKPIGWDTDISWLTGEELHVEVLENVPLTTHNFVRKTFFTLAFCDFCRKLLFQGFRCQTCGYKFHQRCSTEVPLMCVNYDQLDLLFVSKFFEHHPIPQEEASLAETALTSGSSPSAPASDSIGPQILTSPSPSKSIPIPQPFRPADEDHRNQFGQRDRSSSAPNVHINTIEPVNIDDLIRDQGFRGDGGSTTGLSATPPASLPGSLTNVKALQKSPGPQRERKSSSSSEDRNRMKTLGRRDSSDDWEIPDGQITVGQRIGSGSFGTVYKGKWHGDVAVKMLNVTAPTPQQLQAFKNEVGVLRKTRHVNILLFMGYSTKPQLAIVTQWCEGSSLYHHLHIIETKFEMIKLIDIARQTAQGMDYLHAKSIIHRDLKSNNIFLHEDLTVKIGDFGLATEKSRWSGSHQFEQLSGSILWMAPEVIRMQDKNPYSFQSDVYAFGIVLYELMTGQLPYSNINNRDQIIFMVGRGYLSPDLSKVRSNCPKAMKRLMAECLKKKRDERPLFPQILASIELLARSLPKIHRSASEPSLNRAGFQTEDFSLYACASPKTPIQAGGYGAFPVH
Test [7] deals with Ribosomal protein S6 kinase alpha-3 (Homo sapiens) (UniProt P51812). In words: Inhibition of RSK2 at 1 uM relative to control.
Chain of Ribosomal protein S6 kinase alpha-3 (Homo sapiens) (P51812 whole entry): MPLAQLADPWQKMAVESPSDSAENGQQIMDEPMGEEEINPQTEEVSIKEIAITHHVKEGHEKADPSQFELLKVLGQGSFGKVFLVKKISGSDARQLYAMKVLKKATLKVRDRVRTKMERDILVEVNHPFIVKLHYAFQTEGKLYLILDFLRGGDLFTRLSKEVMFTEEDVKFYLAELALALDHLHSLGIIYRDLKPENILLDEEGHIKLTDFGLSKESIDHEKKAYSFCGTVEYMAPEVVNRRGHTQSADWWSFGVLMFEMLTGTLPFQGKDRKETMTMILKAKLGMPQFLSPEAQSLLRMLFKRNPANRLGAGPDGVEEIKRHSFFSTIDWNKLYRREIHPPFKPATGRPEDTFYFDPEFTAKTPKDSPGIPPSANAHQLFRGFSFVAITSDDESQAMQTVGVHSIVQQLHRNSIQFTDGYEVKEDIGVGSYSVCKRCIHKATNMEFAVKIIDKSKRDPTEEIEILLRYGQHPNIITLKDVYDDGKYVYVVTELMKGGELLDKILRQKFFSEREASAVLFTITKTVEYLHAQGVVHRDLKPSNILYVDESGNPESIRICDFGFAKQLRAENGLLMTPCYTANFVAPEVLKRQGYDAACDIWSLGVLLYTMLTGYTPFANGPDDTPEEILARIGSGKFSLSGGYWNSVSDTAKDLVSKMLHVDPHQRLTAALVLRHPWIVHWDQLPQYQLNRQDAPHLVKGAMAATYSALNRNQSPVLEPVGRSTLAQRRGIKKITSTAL
In test [8] the target is T2, MAP kinase-activated protein kinase 5 (Homo sapiens) (UniProt Q8IW41).
T2 sequence (whole entry): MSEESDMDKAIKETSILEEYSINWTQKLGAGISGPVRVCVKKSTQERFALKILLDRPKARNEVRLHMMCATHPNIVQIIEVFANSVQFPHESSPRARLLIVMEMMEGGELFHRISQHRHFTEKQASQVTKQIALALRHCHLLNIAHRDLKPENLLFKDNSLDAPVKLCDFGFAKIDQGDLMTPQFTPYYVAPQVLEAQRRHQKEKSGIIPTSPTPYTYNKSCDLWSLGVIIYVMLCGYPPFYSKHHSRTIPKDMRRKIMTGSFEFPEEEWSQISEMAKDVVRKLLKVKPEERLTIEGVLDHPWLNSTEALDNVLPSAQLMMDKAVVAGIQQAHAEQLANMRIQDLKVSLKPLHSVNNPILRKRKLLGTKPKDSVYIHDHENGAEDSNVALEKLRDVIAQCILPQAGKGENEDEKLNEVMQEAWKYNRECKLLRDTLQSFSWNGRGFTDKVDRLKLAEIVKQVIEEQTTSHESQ
In words: Inhibition of PRAK at 1 uM relative to control.

Test [9] in a line: Growth inhibition of human WM266.4 cells expressing BRAF V600E mutant after 5 days by SRB assay. The format is functional. Conditions: WM 266-4, 120 h. A digest of the protocol:
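WM266.4 human melanoma cells, which are driven by mutant BRAF, were assayed for proliferation by sulforhodamine B (SRB) staining; the value is a GI50.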

The nature of test [10]: Inhibition of CK2 at 1 uM relative to control.
Test [11] has as its target T3, Aurora kinase C (Homo sapiens) (UniProt Q9UQB9).
T3 sequence (whole entry): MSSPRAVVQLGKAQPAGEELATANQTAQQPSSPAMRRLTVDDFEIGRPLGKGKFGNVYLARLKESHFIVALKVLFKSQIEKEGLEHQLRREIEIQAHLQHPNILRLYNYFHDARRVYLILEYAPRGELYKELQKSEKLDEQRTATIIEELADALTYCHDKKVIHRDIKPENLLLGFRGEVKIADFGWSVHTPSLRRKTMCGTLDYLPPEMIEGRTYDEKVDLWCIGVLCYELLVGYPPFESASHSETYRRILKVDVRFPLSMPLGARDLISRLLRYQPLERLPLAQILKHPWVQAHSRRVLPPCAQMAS
In words: Inhibition of Aurora C at 1 uM relative to control.

The target of test [12] is T4, Dual specificity tyrosine-phosphorylation-regulated kinase 3 (Homo sapiens) (UniProt O43781).
T4 sequence (whole entry): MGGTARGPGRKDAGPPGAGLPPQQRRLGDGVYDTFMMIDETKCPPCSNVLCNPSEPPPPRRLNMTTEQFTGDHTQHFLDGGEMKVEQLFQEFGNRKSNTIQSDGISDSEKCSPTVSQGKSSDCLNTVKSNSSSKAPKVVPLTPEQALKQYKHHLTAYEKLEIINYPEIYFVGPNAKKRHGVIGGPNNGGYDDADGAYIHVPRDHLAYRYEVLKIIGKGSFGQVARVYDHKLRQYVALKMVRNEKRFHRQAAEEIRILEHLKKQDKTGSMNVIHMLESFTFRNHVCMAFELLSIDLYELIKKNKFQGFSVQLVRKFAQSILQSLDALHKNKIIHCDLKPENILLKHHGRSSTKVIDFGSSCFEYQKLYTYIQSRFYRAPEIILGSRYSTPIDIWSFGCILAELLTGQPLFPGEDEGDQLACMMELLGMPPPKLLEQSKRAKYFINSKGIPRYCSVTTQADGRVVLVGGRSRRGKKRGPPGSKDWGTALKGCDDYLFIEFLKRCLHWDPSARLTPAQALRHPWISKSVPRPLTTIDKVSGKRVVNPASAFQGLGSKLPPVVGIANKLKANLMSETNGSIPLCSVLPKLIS
Briefly: Inhibition of DYRK3 at 1 uM relative to control.

For test [13], the target named is Aurora kinase B (Homo sapiens) (UniProt Q96GD4). In words: Inhibition of Aurora B at 1 uM relative to control.
Chain of Aurora kinase B (Homo sapiens) (Q96GD4 whole entry): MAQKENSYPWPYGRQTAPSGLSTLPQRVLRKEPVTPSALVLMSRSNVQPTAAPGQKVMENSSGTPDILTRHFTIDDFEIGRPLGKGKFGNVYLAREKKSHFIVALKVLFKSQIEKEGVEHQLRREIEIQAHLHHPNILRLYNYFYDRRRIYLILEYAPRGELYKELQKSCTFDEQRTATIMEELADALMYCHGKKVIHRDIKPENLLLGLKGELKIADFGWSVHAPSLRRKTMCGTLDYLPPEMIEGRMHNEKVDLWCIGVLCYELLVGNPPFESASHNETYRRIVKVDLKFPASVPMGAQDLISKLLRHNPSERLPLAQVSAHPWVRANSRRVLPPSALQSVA

Chain of Proto-oncogene tyrosine-protein kinase Src (Homo sapiens) (P12931 2-536 limits assumed): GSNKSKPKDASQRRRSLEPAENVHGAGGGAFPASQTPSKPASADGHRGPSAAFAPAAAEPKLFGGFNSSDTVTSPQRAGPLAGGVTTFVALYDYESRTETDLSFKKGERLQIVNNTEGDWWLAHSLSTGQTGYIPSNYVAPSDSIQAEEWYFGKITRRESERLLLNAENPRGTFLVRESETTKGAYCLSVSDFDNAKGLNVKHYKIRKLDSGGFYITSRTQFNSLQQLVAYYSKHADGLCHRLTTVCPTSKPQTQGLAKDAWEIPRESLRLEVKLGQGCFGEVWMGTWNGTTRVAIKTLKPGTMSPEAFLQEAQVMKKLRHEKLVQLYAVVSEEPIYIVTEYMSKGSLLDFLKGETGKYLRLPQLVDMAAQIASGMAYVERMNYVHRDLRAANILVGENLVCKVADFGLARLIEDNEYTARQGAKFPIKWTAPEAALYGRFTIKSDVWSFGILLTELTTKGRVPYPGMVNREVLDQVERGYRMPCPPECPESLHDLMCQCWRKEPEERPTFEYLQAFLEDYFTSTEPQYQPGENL
Chain of Mitogen-activated protein kinase 11 (Homo sapiens) (Q15759 whole entry): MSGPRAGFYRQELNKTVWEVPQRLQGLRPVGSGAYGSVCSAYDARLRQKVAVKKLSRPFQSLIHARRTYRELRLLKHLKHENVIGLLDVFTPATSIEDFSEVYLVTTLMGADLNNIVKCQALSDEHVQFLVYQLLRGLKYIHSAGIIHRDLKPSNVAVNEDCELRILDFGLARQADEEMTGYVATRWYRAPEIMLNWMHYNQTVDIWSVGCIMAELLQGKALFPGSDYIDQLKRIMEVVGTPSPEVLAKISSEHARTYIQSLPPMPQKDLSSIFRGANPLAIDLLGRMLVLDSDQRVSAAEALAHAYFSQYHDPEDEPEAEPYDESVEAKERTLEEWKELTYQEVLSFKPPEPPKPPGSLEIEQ
Chain of Serine/threonine-protein kinase PAK 6 (Homo sapiens) (Q9NQU5 whole entry, looked up): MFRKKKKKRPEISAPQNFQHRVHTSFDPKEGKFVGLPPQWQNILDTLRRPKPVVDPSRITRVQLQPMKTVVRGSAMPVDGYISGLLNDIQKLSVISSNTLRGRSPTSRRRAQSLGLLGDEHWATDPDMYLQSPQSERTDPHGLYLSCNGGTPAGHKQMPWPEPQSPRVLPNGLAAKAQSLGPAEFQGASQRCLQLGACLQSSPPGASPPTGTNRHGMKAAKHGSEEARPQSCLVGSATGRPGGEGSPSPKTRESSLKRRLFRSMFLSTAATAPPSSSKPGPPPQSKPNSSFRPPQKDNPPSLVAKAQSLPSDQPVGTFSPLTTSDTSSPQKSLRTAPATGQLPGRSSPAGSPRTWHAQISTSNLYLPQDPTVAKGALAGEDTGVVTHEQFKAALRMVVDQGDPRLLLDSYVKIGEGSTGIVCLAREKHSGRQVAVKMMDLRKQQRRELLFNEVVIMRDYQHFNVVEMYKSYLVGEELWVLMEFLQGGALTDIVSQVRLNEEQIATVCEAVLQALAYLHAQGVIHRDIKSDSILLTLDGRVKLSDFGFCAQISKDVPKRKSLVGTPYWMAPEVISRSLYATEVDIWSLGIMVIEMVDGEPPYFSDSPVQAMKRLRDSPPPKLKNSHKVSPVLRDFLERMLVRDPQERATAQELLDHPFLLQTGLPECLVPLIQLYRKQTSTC

In the case of `O=C(Nc1cc(C(F)(F)F)ccc1F)Nc1ccc(Oc2ccnc3[nH]c(=O)[nH]c23)c2ccccc12`, the residual activity in test [1] is less than 25%; in test [2], less than 25%; in test [3], 100%; in test [4] it was 100%; in [5], 75%; in test [7], 100%. Further, the residual activity in test [8] was 75%; in [10] it was 100%; in test [11], less than 25%; in [12], 100%; in test [13], less than 25%. The concentration for half-maximal inhibition (IC50) in test [6] turned out to be 37 nM. The compound further yielded a 50% growth inhibitory concentration (GI50) in test [9] of 290 nM.
`CC(C)(C)c1cccc(NC(=O)Nc2ccc(Oc3ccnc4[nH]c(=O)[nH]c34)c3ccccc23)c1`: the residual activity in test [1] was less than 25%; in test [2], less than 25%; in test [3], 75%; in test [4] it was 75%; in [5], 75%; in [7], 75%. For the same compound, the residual activity worked out at 75% in test [8]; 100% in test [10]; 75% in test [11]; 75% in [12]; 50% in test [13]. Further, the IC50 in test [6] was found to be 79 nM. This compound also came in with a concentration for 50% growth inhibition (GI50) in test [9] of 3900 nM.
Turning to `CSc1cc(Oc2ccnc3[nH]c(=O)[nH]c23)ccc1NC(=O)Nc1cccc(C(F)(F)F)c1`, the residual activity in test [1] was less than 25%; in test [2], less than 25%; in test [3], 100%; in [4], 50%; in [5], 75%; in test [7], 100%. Moreover, the residual activity in [8] was 75%; in test [10] it was 100%; in test [11] it was 50%; in test [12], 75%; in test [13], less than 25%. In [6], 1 nM corresponded to half-maximal inhibition (IC50). This compound registered a GI50 in [9] of 1060 nM.

The values are drawn from ChEMBL document CHEMBL1136991, “Novel potent BRAF inhibitors: toward 1 nM compounds through optimization of the central phenyl ring” (J Med Chem, 2009).
